pIC50: −log10 of the molar value.
Experiments:
[1] = target: Lysine-specific demethylase 5A (Homo sapiens, UniProt P29375); assay: Inhibition of JARID1A (unknown origin) after 30 mins by AlphaScreen assay
Summary of the method: (§1)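 AlphaScreen competition with histone peptide. Compounds in 3-fold, 10-point dilutions, top 10 or 30 μM; buffer 20 mM Tris pH 8.0, 25 mM NaCl, 2 mM DTT, 0.05% Tween-20. Protein-peptide mix 30 min RT, then streptavidin donor plus nickel-chelate acceptor beads (GST acceptor beads for GST-tagged PHF23, JARID1A) 30 min RT dark. […] Protein-free His6-biotin peptide counterscreen.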

[2] = target: T1, Chromobox protein homolog 7 (Homo sapiens, UniProt O95931); assay: Inhibition of CBX7 (unknown origin) after 30 mins by AlphaScreen assay
T1 sequence (O95931 whole entry): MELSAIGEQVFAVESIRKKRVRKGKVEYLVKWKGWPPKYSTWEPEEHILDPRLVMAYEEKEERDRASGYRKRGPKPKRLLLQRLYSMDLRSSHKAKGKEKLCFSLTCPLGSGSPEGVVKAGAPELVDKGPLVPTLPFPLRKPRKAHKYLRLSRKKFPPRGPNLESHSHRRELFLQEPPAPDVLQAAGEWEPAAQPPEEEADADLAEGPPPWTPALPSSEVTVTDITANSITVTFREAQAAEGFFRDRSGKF
Summary of the method: (§2)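 AlphaScreen competition with histone peptide. Compounds in 3-fold, 10-point dilutions, top 10 or 30 μM; buffer 20 mM Tris pH 8.0, 25 mM NaCl, 2 mM DTT, 0.05% Tween-20. Protein-peptide mix 30 min RT, then streptavidin donor plus nickel-chelate acceptor beads (GST acceptor beads for GST-tagged PHF23, JARID1A) 30 min RT dark. Protein-free His6-biotin peptide counterscreen.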

TP53-binding protein 1 = TP53-binding protein 1 (Homo sapiens, UniProt Q12888); assay: Inhibition of 53BP1 (unknown origin) after 30 mins by AlphaScreen assay; summary of the method: as §1
TP53-binding protein 1, sequence (Q12888 whole entry, the tested form may be a part): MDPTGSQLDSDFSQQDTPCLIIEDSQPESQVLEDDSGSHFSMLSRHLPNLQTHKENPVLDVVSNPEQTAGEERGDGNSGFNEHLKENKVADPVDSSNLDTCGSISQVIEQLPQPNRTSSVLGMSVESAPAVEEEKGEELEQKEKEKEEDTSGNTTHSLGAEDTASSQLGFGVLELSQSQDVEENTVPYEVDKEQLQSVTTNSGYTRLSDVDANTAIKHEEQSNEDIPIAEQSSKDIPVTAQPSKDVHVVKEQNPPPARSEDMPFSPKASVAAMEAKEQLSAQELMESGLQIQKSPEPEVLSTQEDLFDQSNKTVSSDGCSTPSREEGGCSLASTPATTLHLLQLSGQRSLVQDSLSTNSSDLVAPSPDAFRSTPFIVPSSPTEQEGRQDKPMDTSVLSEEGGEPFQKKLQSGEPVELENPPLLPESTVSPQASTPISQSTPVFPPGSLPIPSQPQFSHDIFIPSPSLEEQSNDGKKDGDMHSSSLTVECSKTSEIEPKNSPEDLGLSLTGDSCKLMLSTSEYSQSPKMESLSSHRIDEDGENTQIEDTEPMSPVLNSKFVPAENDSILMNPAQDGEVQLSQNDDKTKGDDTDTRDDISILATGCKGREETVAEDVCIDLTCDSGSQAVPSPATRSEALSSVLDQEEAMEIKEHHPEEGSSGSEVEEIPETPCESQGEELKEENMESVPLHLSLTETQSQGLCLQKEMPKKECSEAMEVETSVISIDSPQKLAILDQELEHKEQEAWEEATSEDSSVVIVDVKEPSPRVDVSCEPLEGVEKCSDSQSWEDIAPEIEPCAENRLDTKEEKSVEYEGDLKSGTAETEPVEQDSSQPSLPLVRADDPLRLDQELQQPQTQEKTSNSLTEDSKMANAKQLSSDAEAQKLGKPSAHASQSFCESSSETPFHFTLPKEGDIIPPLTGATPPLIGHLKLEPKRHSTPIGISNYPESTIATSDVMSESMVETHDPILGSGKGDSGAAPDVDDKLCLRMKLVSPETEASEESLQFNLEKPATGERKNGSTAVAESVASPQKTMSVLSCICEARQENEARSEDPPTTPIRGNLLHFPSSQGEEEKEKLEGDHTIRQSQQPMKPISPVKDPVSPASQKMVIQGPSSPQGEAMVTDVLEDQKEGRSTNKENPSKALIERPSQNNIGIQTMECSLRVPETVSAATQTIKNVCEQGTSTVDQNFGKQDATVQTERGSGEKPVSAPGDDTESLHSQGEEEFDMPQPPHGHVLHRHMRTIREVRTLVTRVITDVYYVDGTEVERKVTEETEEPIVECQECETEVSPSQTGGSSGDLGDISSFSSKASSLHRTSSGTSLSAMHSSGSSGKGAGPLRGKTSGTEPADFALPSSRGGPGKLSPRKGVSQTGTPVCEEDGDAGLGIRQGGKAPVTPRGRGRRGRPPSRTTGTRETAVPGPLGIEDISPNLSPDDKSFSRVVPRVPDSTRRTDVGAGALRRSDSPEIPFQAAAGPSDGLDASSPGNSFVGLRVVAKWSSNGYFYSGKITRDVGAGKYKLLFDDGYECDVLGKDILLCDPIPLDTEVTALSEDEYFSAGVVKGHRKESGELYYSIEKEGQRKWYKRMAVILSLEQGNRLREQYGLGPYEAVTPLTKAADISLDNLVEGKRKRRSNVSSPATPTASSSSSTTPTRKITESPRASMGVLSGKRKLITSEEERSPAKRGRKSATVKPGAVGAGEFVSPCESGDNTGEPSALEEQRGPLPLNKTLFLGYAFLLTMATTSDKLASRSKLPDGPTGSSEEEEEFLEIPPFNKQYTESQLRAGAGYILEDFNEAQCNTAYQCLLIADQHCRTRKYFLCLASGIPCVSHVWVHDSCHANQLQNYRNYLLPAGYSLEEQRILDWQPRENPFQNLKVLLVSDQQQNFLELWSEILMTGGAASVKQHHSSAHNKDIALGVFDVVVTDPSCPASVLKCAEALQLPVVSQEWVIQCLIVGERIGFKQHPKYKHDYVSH

[3] = target: MBT domain-containing protein 1 (Homo sapiens, UniProt Q05BQ5); assay: Inhibition of MBTD1 (unknown origin) after 30 mins by AlphaScreen assay; summary of the method: as §2
MBT domain-containing protein 1, sequence (Q05BQ5 whole entry, the tested form may be a part): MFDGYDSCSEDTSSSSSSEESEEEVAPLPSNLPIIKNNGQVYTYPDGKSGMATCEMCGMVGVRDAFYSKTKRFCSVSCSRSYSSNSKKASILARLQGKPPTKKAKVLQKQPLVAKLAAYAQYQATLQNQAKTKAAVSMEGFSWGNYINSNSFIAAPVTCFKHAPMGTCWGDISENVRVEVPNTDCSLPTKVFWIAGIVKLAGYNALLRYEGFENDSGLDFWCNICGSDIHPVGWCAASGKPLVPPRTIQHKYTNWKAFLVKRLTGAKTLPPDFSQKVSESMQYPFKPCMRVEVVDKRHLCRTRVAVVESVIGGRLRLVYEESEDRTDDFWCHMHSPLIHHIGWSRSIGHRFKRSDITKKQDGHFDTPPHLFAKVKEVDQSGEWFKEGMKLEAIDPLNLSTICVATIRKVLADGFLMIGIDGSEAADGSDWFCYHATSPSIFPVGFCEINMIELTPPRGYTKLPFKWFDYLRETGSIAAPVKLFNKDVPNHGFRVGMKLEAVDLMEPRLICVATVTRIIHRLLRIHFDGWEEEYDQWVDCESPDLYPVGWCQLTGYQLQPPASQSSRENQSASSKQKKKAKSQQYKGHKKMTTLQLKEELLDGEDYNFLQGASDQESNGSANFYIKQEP

[4] = target: T2, Lethal(3)malignant brain tumor-like protein 4 (Homo sapiens, UniProt Q8NA19); assay: Inhibition of L3MBTL4 (unknown origin) after 30 mins by AlphaScreen assay; summary of the method: as §2
T2 sequence (Q8NA19 whole entry): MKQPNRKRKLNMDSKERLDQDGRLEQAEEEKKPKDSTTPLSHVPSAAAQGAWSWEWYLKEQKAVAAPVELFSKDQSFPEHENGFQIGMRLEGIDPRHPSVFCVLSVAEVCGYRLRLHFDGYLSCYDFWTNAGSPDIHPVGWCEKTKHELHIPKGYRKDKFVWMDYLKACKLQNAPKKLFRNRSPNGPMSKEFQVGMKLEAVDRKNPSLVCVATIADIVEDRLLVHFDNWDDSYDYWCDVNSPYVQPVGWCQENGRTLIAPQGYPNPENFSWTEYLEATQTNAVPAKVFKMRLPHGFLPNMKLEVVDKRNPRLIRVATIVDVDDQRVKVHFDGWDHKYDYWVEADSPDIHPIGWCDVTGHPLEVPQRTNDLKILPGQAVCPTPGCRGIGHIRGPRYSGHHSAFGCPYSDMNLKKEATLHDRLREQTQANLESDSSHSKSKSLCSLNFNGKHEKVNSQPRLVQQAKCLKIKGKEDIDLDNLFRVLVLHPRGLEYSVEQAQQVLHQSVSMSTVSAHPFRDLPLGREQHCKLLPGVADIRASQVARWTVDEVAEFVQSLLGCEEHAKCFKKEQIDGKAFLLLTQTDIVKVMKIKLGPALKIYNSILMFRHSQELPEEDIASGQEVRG

Measured: pIC50

Lysine-specific demethylase 5A, sequence (P29375 whole entry): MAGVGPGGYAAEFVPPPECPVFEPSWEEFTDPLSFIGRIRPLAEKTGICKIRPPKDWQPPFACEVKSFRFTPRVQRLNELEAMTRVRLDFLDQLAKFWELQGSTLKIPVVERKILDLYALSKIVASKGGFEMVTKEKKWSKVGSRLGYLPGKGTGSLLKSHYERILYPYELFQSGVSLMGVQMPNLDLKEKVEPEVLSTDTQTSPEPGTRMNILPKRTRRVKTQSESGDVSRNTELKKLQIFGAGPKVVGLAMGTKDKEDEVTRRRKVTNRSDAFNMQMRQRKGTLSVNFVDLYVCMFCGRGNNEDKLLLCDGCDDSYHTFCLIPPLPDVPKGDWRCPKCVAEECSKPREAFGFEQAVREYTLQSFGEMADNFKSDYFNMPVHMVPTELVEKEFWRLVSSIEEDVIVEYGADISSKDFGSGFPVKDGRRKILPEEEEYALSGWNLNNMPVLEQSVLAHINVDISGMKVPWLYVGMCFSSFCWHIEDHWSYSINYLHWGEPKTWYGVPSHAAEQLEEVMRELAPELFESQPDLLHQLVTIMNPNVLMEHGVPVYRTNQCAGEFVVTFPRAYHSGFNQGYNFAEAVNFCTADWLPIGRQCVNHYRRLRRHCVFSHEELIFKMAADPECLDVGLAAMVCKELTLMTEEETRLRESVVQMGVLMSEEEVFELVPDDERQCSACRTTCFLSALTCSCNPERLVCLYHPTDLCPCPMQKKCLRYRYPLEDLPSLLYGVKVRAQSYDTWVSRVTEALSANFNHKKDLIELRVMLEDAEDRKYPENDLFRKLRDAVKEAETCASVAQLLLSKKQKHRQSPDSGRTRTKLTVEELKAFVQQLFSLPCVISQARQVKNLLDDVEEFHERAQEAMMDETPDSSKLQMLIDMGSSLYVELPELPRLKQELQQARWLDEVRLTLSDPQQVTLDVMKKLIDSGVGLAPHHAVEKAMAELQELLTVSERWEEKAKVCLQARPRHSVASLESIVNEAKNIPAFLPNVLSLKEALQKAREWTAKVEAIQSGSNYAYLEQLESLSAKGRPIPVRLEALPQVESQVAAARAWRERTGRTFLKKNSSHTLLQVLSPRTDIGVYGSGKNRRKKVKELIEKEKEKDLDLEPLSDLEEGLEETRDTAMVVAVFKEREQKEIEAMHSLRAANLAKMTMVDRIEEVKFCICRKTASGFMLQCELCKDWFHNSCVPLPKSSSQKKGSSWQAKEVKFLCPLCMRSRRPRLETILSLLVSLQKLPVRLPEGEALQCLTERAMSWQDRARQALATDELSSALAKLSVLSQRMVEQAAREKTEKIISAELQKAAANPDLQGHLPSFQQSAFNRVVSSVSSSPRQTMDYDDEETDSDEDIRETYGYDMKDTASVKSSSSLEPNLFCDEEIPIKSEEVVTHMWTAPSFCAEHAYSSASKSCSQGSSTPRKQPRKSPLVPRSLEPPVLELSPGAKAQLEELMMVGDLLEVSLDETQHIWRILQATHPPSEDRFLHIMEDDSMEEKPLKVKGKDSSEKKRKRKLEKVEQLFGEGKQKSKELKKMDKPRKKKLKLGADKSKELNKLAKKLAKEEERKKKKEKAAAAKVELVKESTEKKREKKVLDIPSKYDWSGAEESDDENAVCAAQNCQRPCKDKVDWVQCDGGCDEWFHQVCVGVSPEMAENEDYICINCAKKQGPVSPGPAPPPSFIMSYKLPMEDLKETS

CCN1Cc2ccc(NC(=O)c3ccc(C(=O)N4CCC(N5CCCC5)CC4)cc3)cc2C1
< 5.00: [1] | [2] | TP53-binding protein 1 | [3] | [4]

O=C(NCCCN1CCCC1)c1ccc(C(=O)N2CCC(N3CCCC3)CC2)cc1
< 5.00: [1] | [2] | TP53-binding protein 1 | [3] | [4]

O=C(c1ccc(C(=O)N2CCC(N3CCCC3)C2)cc1)N1CCC(N2CCCC2)CC1 (centres undefined)
< 5.00: [1] | [2] | TP53-binding protein 1 | [3] | [4]

O=C(c1ccc(C(=O)N2CCC3(CCNC3)C2)cc1)N1CCC(N2CCCC2)CC1 (centres undefined)
< 5.00: [1] | [2] | TP53-binding protein 1 | [3] | [4]

O=C(c1ccc(C(=O)N2CC3CCC(C2)C3N2CCCC2)cc1)N1CCC(N2CCCC2)CC1 (centres undefined)
< 5.00: [1] | [2] | TP53-binding protein 1 | [3] | [4]

O=C(c1ccc(C(=O)N2CCC(N3CCCC3)CC2)c([N+](=O)[O-])c1)N1CCC(N2CCCC2)CC1
< 5.00: [1] | [2] | TP53-binding protein 1 | [3] | [4]

O=C(c1ccc(C(=O)N2CCC(N3CCCC3)CC2)cc1)N1CCC(N2CCCCCC2)CC1
< 5.00: [1] | [2] | TP53-binding protein 1 | [4]
5.01: [3]

CN1CCC(N2CCN(C(=O)c3ccc(C(=O)N4CCC(N5CCCC5)CC4)cc3)CC2)CC1
< 5.00: [1] | [2] | TP53-binding protein 1 | [3] | [4]

O=C(c1ccc(C(=O)N2CCC(N3CCCC3)CC2)c(Cc2ccccc2)c1)N1CCC(N2CCCC2)CC1
5.17: [3]
< 5.00: [1] | [2] | TP53-binding protein 1 | [4]

CN(C)C1CCN(C(=O)c2ccc(C(=O)N3CCC(N(C)C)CC3)cc2)CC1
< 5.00: [1] | [2] | TP53-binding protein 1 | [3] | [4]

O=C(c1ccc(CN2CCC(N3CCCC3)CC2)cc1)N1CCC(N2CCCC2)CC1
< 5.00: [1] | [2] | TP53-binding protein 1 | [4]
5.09: [3]

CN1CCN2CC(NC(=O)c3ccc(C(=O)N4CCC(N5CCCC5)CC4)cc3)CC2C1 (centres undefined)
< 5.00: [1] | [2] | TP53-binding protein 1 | [3] | [4]

O=C(c1c(F)c(F)c(C(=O)N2CCC(N3CCCC3)CC2)c(F)c1F)N1CCC(N2CCCC2)CC1
< 5.00: [1] | [2] | TP53-binding protein 1 | [3] | [4]

C[N+]1(C2CCN(C(=O)c3ccc(C(=O)N4CCC(N5CCCC5)CC4)cc3)CC2)CCCC1
< 5.00: [1] | [2] | TP53-binding protein 1 | [3] | [4]

O=C(c1ccc(C(=O)N2CC3(CCNC3)C2)cc1)N1CCC(N2CCCC2)CC1
< 5.00: [1] | [2] | TP53-binding protein 1 | [3] | [4]

O=C(c1ccc(C(=O)N2CCC(C3CCCN3)CC2)cc1)N1CCC(C2CCCN2)CC1 (centres undefined)
< 5.00: [1] | [2] | TP53-binding protein 1 | [4]
5.40: [3]

O=C(c1ccc(C(=O)N2CCC(N3CCCC3)CC2)c(NCc2ccccc2)c1)N1CCC(N2CCCC2)CC1
5.06: TP53-binding protein 1
< 5.00: [1] | [2] | [3] | [4]

CN(C)C1CCN(C(=O)c2ccc(C(=O)N3CCC(N4CCCC4)CC3)cc2)CC1
< 5.00: [1] | [2] | TP53-binding protein 1 | [3] | [4]

O=C(c1ccc(C(=O)N2CC3CNCC3C2)cc1)N1CCC(N2CCCC2)CC1 (centres undefined)
< 5.00: [1] | [2] | TP53-binding protein 1 | [3] | [4]

O=C(c1ccc(C(=O)N2CCC3(CCNC3)CC2)cc1)N1CCC(N2CCCC2)CC1
< 5.00: [1] | [2] | TP53-binding protein 1 | [3] | [4]

O=C(c1ccc(C(=O)N2CCC(N3CCCC3)CC2)c(Br)c1)N1CCC(N2CCCC2)CC1
5.11: [3]
< 5.00: [1] | [2] | TP53-binding protein 1 | [4]

CN1CCCC1C1CCN(C(=O)c2ccc(C(=O)N3CCC(C4CCCN4C)CC3)cc2)CC1 (centres undefined)
< 5.00: [1] | [2] | TP53-binding protein 1 | [3] | [4]

O=C(c1ccc(C(=O)N2CCC(N3CCCC3)CC2)cc1)N1CCC(C2CCCN2)CC1 (centres undefined)
< 5.00: [1] | [2] | TP53-binding protein 1 | [4]

O=C(c1ccc(C(=O)N2CCC(N3CCC3)CC2)cc1)N1CCC(N2CCC2)CC1
< 5.00: [1] | [2] | TP53-binding protein 1 | [3] | [4]

CCN1Cc2ccc(NC(=O)c3ccc(C(=O)N4CC5CCC(C4)C5N4CCCC4)cc3)cc2C1 (centres undefined)
< 5.00: [1] | [2] | TP53-binding protein 1 | [3] | [4]

O=C(c1ccc(C(=O)N2CCC(N3CCCC3)CC2)c(-c2ccccc2)c1)N1CCC(N2CCCC2)CC1
< 5.00: [1] | [2] | TP53-binding protein 1 | [3] | [4]

O=C(c1ccc(C(=O)N2CCC(N3CCCC3)CC2)nc1)N1CCC(N2CCCC2)CC1
< 5.00: [1] | [2] | TP53-binding protein 1 | [3] | [4]

O=C(c1ccc(C(=O)N2CCC(N3CCOCC3)CC2)cc1)N1CCC(N2CCCC2)CC1
< 5.00: [1] | [2] | TP53-binding protein 1 | [3] | [4]

O=C(c1ccc(C(=O)N2CCC(N3CCCC3)CC2)c(C(=O)N2CCC(N3CCCC3)CC2)c1)N1CCC(N2CCCC2)CC1
5.10: TP53-binding protein 1
< 5.00: [1] | [2] | [3] | [4]

O=C(c1ccc(C(=O)N2CCC(N3CCCC3)CC2)o1)N1CCC(N2CCCC2)CC1
< 5.00: [1] | [2] | TP53-binding protein 1 | [3] | [4]

O=C(c1ccccc1C(=O)N1CCC(N2CCCC2)CC1)N1CCC(N2CCCC2)CC1
5.33: TP53-binding protein 1
< 5.00: [1] | [2] | [3] | [4]

Cc1cc(C(=O)N2CCC(N3CCCC3)CC2)c(C)cc1C(=O)N1CCC(N2CCCC2)CC1
< 5.00: [1] | [2] | TP53-binding protein 1 | [3] | [4]

O=C(c1ccc(S(=O)(=O)N2CCC(N3CCCC3)CC2)cc1)N1CCC(N2CCCC2)CC1
< 5.00: [1] | [2] | TP53-binding protein 1 | [4]
5.27: [3]

O=C(c1ccc(C(=O)N2CC3CCC(C2)C3N2CCCC2)cc1)N1CC2CCC(C1)C2N1CCCC1 (centres undefined)
< 5.00: [1] | [2] | TP53-binding protein 1 | [3] | [4]

O=C(c1ccc(C(=O)N2CCC(N3CCCC3)CC2)s1)N1CCC(N2CCCC2)CC1
< 5.00: [1] | [2] | TP53-binding protein 1 | [3] | [4]

CCN1Cc2ccc(NC(=O)c3ccc(C(=O)N4CCC(C5CCCN5)CC4)cc3Nc3ccccc3)cc2C1 (centres undefined)
5.46: TP53-binding protein 1 | [3]
< 5.00: [1] | [2] | [4]

O=C(c1ccc(C(=O)N2CC(N3CCCC3)C2)cc1)N1CCC(N2CCCC2)CC1
< 5.00: [1] | [2] | TP53-binding protein 1 | [3] | [4]

O=C(c1ccc(C(=O)N2CCCC(N3CCCC3)CC2)cc1)N1CCCC(N2CCCC2)CC1 (centres undefined)
< 5.00: [1] | [2] | TP53-binding protein 1 | [3] | [4]
